Test results taken from ChEMBL document CHEMBL3525913, “Metabolism-dependent inhibition of CYP3A4 by lapatinib: evidence for formation of a metabolic intermediate complex with a nitroso/oxime metabolite formed via a nitrone intermediate” (Drug Metab Dispos, 2013).

How the values were obtained:
Liver microsome = assay: Drug level in human liver microsomes treated with lapatinib at 50 uM by LC/MS/MS analysis; type: ADME
Procedure, shortened: (§1)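 Lapatinib 50 μM (added in DMSO) incubated 30 min at 37°C in 100 mM potassium phosphate pH 7.4 with HLM 1 mg/mL or recombinant CYP3A4+b5 / CYP3A5+b5 100 pmol/mL. Reaction started with NADPH 1 mM. Protein re-isolated by ultracentrifugation (100,000 x g, 4°C, 60 min), washed (KCl/EDTA), resuspended in phosphate buffer, ±2 mM ferricyanide 10 min 37°C, quenched with acetonitrile, then high-resolution LC/MS profiling.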

Cytochrome P450 3A4 = Cytochrome P450 3A4 (Homo sapiens, UniProt P08684); assay: Activity of recombinant CYP3A4 (unknown origin) assessed as compound formation treated with lapatinib at 50 uM by LC/MS/MS analysis; type: ADME; conditions: recombinant enzyme; procedure, shortened: as §1
Sequence of Cytochrome P450 3A4 (P08684 whole entry): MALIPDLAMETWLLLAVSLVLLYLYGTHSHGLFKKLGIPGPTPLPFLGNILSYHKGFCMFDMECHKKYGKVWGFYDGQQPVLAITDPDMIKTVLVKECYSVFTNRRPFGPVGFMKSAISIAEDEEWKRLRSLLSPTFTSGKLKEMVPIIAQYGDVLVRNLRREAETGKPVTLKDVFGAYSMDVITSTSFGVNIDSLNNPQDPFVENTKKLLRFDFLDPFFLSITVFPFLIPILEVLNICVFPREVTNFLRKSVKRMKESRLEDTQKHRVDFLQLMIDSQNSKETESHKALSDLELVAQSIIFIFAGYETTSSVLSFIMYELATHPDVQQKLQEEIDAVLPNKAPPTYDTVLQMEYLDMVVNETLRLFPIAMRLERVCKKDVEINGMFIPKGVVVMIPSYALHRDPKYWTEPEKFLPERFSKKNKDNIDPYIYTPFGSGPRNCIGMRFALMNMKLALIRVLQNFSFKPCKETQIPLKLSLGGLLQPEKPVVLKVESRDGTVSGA

[1] = Retention time of the compound by LC/MS/MS analysis relative to lapatinib; type: physicochemical
Procedure, shortened: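 Phenyl UPLC column (1.7 μm, 2.1 x 100 mm), 0.1% formic acid in water/acetonitrile, 0.4 mL/min. Gradient: 10% organic for 1 min, to 90% over 13 min, held 0.5 min. Detection by accurate-mass MS. Retention times expressed relative to lapatinib.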

Cytochrome P450 3A5 = Cytochrome P450 3A5 (Homo sapiens, UniProt P20815); assay: Activity of recombinant CYP3A5 (unknown origin) assessed as compound formation treated with lapatinib at 50 uM by LC/MS/MS analysis; type: ADME; conditions: recombinant enzyme; procedure, shortened: as §1
Sequence of Cytochrome P450 3A5 (P20815 whole entry): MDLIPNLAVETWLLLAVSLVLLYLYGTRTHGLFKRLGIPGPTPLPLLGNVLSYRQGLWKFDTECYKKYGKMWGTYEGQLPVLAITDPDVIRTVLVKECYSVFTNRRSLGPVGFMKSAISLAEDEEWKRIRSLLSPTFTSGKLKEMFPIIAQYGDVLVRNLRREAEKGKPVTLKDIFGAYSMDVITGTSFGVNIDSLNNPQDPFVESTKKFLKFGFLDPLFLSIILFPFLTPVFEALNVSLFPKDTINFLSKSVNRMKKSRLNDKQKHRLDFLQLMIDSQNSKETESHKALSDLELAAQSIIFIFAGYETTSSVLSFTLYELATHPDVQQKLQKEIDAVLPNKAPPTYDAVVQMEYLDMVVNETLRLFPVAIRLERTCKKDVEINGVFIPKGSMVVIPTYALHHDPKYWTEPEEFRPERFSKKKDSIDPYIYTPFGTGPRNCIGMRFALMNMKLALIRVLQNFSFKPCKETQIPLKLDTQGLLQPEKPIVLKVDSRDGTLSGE

Drug metabolism (Liver microsome)	Drug metabolism (Cytochrome P450 3A4)	Ratio [1]	Drug metabolism (Cytochrome P450 3A5)	Structure (SMILES)
metabolite_detected	metabolite_detected	0.5	metabolite_detected	CS(=O)(=O)CCNCc1ccc(-c2ccc3ncnc(Nc4ccc(O)c(Cl)c4)c3c2)o1
metabolite_detected	metabolite_detected	1.14	metabolite_detected	CS(=O)(=O)CCN(O)Cc1ccc(-c2ccc3ncnc(Nc4ccc(OCc5cccc(F)c5)c(Cl)c4)c3c2)o1
metabolite_detected	metabolite_detected	1.18	metabolite_detected	O/N=C/c1ccc(-c2ccc3ncnc(Nc4ccc(OCc5cccc(F)c5)c(Cl)c4)c3c2)o1
metabolite_detected	metabolite_detected	0.97	metabolite_detected	NCc1ccc(-c2ccc3ncnc(Nc4ccc(OCc5cccc(F)c5)c(Cl)c4)c3c2)o1
